In ChEMBL document CHEMBL2331406, “In vitro activity of scorpiand-like azamacrocycle derivatives in promastigotes and intracellular amastigotes of Leishmania infantum and Leishmania braziliensis” (Eur J Med Chem, 2013):
Calls of active or inactive are those of the source. No cut-off for these calls is given here.

What was measured:
[1] = Ratio of compound selectivity index to glucantime selectivity index for amastigote form of Leishmania infantum MCAN/ES/2001/UCM-10 infected in J774.2 cells over mouse J774.2 cells
Outline: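 J774.2 macrophages in MEM + 2 mM glutamine + 20% inactivated FCS were infected with stationary-phase promastigotes (10:1) for 24 h at 37 °C, 5% CO2. After washing, compounds were added at […] for 72 h. Amastigote reduction was scored in methanol-fixed, Giemsa-stained preparations; IC50 by regression; triplicates. SI = J774.2 IC50 (72 h flow cytometry)/amastigote IC50; ratio is versus Glucantime SI.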

[2] = Ratio of compound selectivity index to glucantime selectivity index for promastigote form of Leishmania infantum MCAN/ES/2001/UCM-10 over mouse J774.2 cells
Outline: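 J774.2 toxicity: 72 h at the same concentrations, viability by flow cytometry with propidium iodide/fluorescein diacetate; IC50 by linear regression. SI = macrophage IC50/parasite IC50; ratio is compound SI over Glucantime SI.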

[3] = Selectivity index, ratio of IC50 for mouse J774.2 cells to IC50 for axenic amastigote form of Leishmania infantum MCAN/ES/2001/UCM-10; format: toxicity; settings: J774.2 cells, read-out: Ratio IC50
Outline: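 Axenic amastigotes obtained by 3-day promastigote transformation in supplemented M199 + 10% heat-inactivated FCS, pH 5.4, 37 °C. […] Host toxicity: J774.2, 72 h, PI/FDA flow cytometry. SI = macrophage IC50/axenic amastigote IC50; ratio is compound SI over Glucantime SI.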

[4] = test system: Leishmania infantum; assay: Antileishmanial activity against promastigote form of Leishmania infantum MCAN/ES/2001/UCM-10 assessed as cytoplasmic membrane disruption at IC25 concentration after 96 hrs by […] electron microscopic analysis relative to control; format: functional, organism-based
Outline: (§1)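 Promastigotes at 5 × 10^5 cells/mL in MTL medium with compound at IC25 for 96 h. Ultrastructure examined by transmission electron microscopy against untreated control parasites.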

[5] = test system: Leishmania infantum; assay: Antileishmanial activity against promastigote form of Leishmania infantum MCAN/ES/2001/UCM-10 assessed as swollen mitochondria at IC25 concentration after 96 hrs by […] electron microscopic analysis relative to control; format: functional, organism-based; outline: as §1
[6] = test system: Leishmania infantum; assay: Antileishmanial activity against promastigote form of Leishmania infantum MCAN/ES/2001/UCM-10 assessed as swollen kinetoplast at IC25 concentration after 96 hrs by […] electron microscopic analysis relative to control; format: functional, organism-based; outline: as §1
[7] = test system: Leishmania infantum; assay: Antileishmanial activity against promastigote form of Leishmania infantum MCAN/ES/2001/UCM-10 assessed as corrugated cytoplasmic membrane at IC25 concentration after 96 hrs by […] electron microscopic analysis; format: functional, organism-based; outline: as §1
[8] = test system: Leishmania infantum; assay: Antileishmanial activity against promastigote form of Leishmania infantum MCAN/ES/2001/UCM-10 assessed as size reduction at IC25 concentration after 96 hrs by […] electron microscopic analysis; format: functional, organism-based; outline: as §1
[9] = test system: Leishmania infantum; assay: Antileishmanial activity against promastigote form of Leishmania infantum MCAN/ES/2001/UCM-10 assessed as high electro density at IC25 concentration after 96 hrs by […] electron microscopic analysis; format: functional, organism-based; outline: as §1
[10] = test system: Leishmania braziliensis; assay: Antileishmanial activity against promastigote form of Leishmania braziliensis MHOM/BR/1975/M2904 assessed as change in alanine metabolite production at IC25 concentration after 96 hrs by H1-NMR analysis; format: functional, MHOM/BR/75/M2904
Outline: (§2)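 Promastigote cultures, initial 5 × 10^5 cells/mL, given the IC25 of compound; controls left untreated. Incubated 96 h at 28 °C, then centrifuged at 400g for 10 min. Excreted metabolites in the medium identified by 1H NMR spectra and compared with untreated control.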

[11] = test system: Leishmania infantum; assay: Antileishmanial activity against promastigote form of Leishmania infantum MCAN/ES/2001/UCM-10 assessed as change in alanine metabolite production at IC25 concentration after 96 hrs by H1-NMR analysis; format: functional; outline: as §2
[12] = test system: Leishmania infantum; assay: Antileishmanial activity against promastigote form of Leishmania infantum MCAN/ES/2001/UCM-10 assessed as ethanol metabolite production at IC25 concentration after 96 hrs by H1-NMR analysis; format: functional; outline: as §2
[13] = test system: Leishmania infantum; assay: Inhibition of promastigote form Leishmania infantum MCAN/ES/2001/UCM-10 Fe-SOD at 5 uM by NBT reduction assay relative to control
Outline: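 Promastigotes sonicated in sucrose/Tris-HCl/EDTA buffer, pH 7.8, and centrifuged. Protein precipitating at 35–85% ammonium sulphate desalted into 20 mM potassium phosphate with 1 mM EDTA, pH 7.8. Protein measured by Bradford. Fe-SOD activity read spectrophotometrically as inhibition of NBT reduction by superoxide, with compounds at 0.1–50. IC50 by linear regression of Kc values; three determinations; Newman-Keuls test vs control homogenate.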

[14] = test system: Leishmania braziliensis; assay: Antileishmanial activity against promastigote form of Leishmania braziliensis MHOM/BR/1975/M2904 assessed as disorganized flagellar pocket at IC25 concentration after 96 hrs by MET microscopic analysis; format: functional; settings: MHOM/BR/75/M2904; outline: as §1
[15] = test system: Leishmania braziliensis; assay: Antileishmanial activity against promastigote form of Leishmania braziliensis MHOM/BR/1975/M2904 assessed as disorganized flagellum at IC25 concentration after 96 hrs by MET microscopic analysis; format: functional; settings: MHOM/BR/75/M2904; outline: as §1
[16] = test system: Leishmania braziliensis; assay: Antileishmanial activity against promastigote form of Leishmania braziliensis MHOM/BR/1975/M2904 assessed as small vacuoles at IC25 concentration after 96 hrs by MET microscopic analysis; format: functional; settings: MHOM/BR/75/M2904; outline: as §1
[17] = test system: Leishmania braziliensis; assay: Antileishmanial activity against promastigote form of Leishmania braziliensis MHOM/BR/1975/M2904 assessed as lipid natured cytoplasm at IC25 concentration after 96 hrs by MET microscopic analysis; format: functional; settings: MHOM/BR/75/M2904; outline: as §1
[18] = test system: Leishmania braziliensis; assay: Antileishmanial activity against promastigote form of Leishmania braziliensis MHOM/BR/1975/M2904 assessed as nuclear alterations at IC25 concentration after 96 hrs by MET microscopic analysis; format: functional; settings: MHOM/BR/75/M2904; outline: as §1
[19] = test system: Leishmania braziliensis; assay: Antileishmanial activity against promastigote form of Leishmania braziliensis MHOM/BR/1975/M2904 assessed as empty vacuoles at IC25 concentration after 96 hrs by MET microscopic analysis; format: functional; settings: MHOM/BR/75/M2904; outline: as §1
[20] = test system: Leishmania braziliensis; assay: Antileishmanial activity against promastigote form of Leishmania braziliensis MHOM/BR/1975/M2904 assessed as swollen parasites at IC25 concentration after 96 hrs by MET microscopic analysis; format: functional; settings: MHOM/BR/75/M2904; outline: as §1
[21] = test system: Leishmania braziliensis; assay: Antileishmanial activity against promastigote form of Leishmania braziliensis MHOM/BR/1975/M2904 assessed as structural disruptions at IC25 concentration after 96 hrs by MET microscopic analysis; format: functional; settings: MHOM/BR/75/M2904; outline: as §1
[22] = test system: Leishmania infantum; assay: Antileishmanial activity against promastigote form of Leishmania infantum MCAN/ES/2001/UCM-10 assessed as mortality at IC25 concentration after 96 hrs by […] electron microscopic analysis; format: functional, organism-based; outline: as §1
[23] = test system: Leishmania braziliensis; assay: Antileishmanial activity against promastigote form of Leishmania braziliensis MHOM/BR/1975/M2904 assessed as structural alterations at IC25 concentration after 96 hrs by MET microscopic analysis; format: functional; settings: MHOM/BR/75/M2904; outline: as §1
[24] = test system: Leishmania infantum; assay: Antileishmanial activity against promastigote form of Leishmania infantum MCAN/ES/2001/UCM-10 assessed as vacuoles in cytoplasm at IC25 concentration after 96 hrs by […] electron microscopic analysis relative to control; format: functional, organism-based; outline: as §1
[25] = test system: Leishmania infantum; assay: Antileishmanial activity against promastigote form of Leishmania infantum MCAN/ES/2001/UCM-10 assessed as death-like aspect vesicles at IC25 concentration after 96 hrs by […] electron microscopic analysis relative to control; format: functional, organism-based; outline: as §1

Compound | Ratio [1] | Ratio [2] | selectivity ratio [3] | Activity [5] | Activity [6] | Activity [7] | Activity [8] | Activity [9] | Activity [10] [%] | Activity [11] [%] | Activity [12] [%] | also measured
Cl.c1cncc(CNCCN2CCNCc3cccc(n3)CNCC2)c1 | 149 | 31 | 29.4 | Active | Active | Active | Active | Active | 10 | -12 | 28 | Activity [4]: Active; inhibition [13]: 100%
Br.NCCN1CCNCc2cccc(n2)CNCC1 | 18 | 15 | 8 |  |  |  |  |  | 5 |  |  | 
Cl.c1ccc(CNCCN2CCNCc3cccc(n3)CNCC2)nc1 | 26 | 20 | 10 |  |  |  |  |  | 8 | 12 | 10 | Activity [14]: Active; Activity [15]: Active; Activity [16]: Active; Activity [17]: Active; Activity [18]: inactive; Activity [19]: Active; Activity [20]: Active; Activity [21]: Active; Activity [22]: Active
Cl.c1cc2nc(c1)CNCCN(CCNCc1cccc3ccccc13)CCNC2 | 42 | 23 | 13 | Active | Active | Active | Active | Active | 0 | -18 | 110 | Activity [23]: inactive; Activity [24]: Active; Activity [25]: Active
